# Source: ChEMBL document CHEMBL4689842, “EUbOPEN Chemogenomics Library wave 1” (2021)
# Several values for one entry are separate records, joined by “and”; a condition that tells them apart may be missing. Equal entries are not always repeated.
# Test system: U2OS
# Assay: Multiplex assay against U2OS
# Type: toxicity, cell-based
# Settings: human
# In short: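 Four dyes were applied at seeding to live cells: Hoechst33342, BioTracker Green Microtubule Cytoskeleton Dye, MitoTracker Red and Annexin V Alexa Fluor 680. Imaging after compound addition used a CQ1 microscope at 37°C and 5% CO2. CellPathfinder machine-learning gating then sorted cells into Hoechst high-intensity objects or normal cells, normal cells into healthy, pyknosed or fragmented nuclei, and pyknosed cells into mitotic or apoptotic, with tubulin, mitochondrial-mass and membrane-permeability phenotypes given as per cents of healthy-nucleus cells.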
# [1] = 12 h, 1 µM, compound concentration 1 uM, replicate 1
# [2] = 12 h, 1 µM, compound concentration 1 uM, replicate 2
# [3] = 12 h, 10 µM, compound concentration 10 uM, replicate 1
# [4] = 12 h, 10 µM, compound concentration 10 uM, replicate 2
# [5] = 24 h, 1 µM, compound concentration 1 uM, replicate 1
# [6] = 24 h, 1 µM, compound concentration 1 uM, replicate 2
# [7] = 24 h, 10 µM, compound concentration 10 uM, replicate 1
# [8] = 24 h, 10 µM, compound concentration 10 uM, replicate 2
# [9] = 48 h, 1 µM, compound concentration 1 uM, replicate 1
# [10] = 48 h, 1 µM, compound concentration 1 uM, replicate 2
# [11] = 48 h, 10 µM, compound concentration 10 uM, replicate 1
# [12] = 48 h, 10 µM, compound concentration 10 uM, replicate 2
structure (smiles),measurement,setting,value
Cc1ccc2c(c1)c1c(n2CCc2ccc(C)nc2)CCN(C)C1 [LATREPIRDINE],Population Apoptotic (%),[1],53%
same,Population Fragmented Nuclei (%),[1],8%
same,Population Healthy Nuclei (%),[1],81%
same,Population Hoechst High Intensity Objects (%),[1],7%
same,Population Membrane Permeable-Phenotype (%),[1],6%
same,Population Mitochondria Different-Phenotype (%),[1],46%
same,Population Mitotic Cells (%),[1],46%
same,Population Normal (%),[1],92%
same,Population Pyknosed Nuclei (%),[1],9%
same,Population Tubulin-Different-Phenotype (%),[1],42%
same,Total Cell Count,[1],147
same,Population Apoptotic (%),[2],100%
same,Population Fragmented Nuclei (%),[2],27%
same,Population Healthy Nuclei (%),[2],67%
same,Population Hoechst High Intensity Objects (%),[2],16%
same,Population Membrane Permeable-Phenotype (%),[2],5%
same,Population Mitochondria Different-Phenotype (%),[2],27%
same,Population Mitotic Cells (%),[2],0%
same,Population Normal (%),[2],83%
same,Population Pyknosed Nuclei (%),[2],4%
same,Population Tubulin-Different-Phenotype (%),[2],27%
same,Total Cell Count,[2],61
same,Population Apoptotic (%),[3],47%
same,Population Fragmented Nuclei (%),[3],11%
same,Population Healthy Nuclei (%),[3],64%
same,Population Hoechst High Intensity Objects (%),[3],7%
same,Population Membrane Permeable-Phenotype (%),[3],21%
same,Population Mitochondria Different-Phenotype (%),[3],97%
same,Population Mitotic Cells (%),[3],52%
same,Population Normal (%),[3],92%
same,Population Pyknosed Nuclei (%),[3],24%
same,Total Cell Count,[3],142
same,Population Apoptotic (%),[4],88%
same,Population Fragmented Nuclei (%),[4],7%
same,Population Healthy Nuclei (%),[4],65%
same,Population Hoechst High Intensity Objects (%),[4],8%
same,Population Membrane Permeable-Phenotype (%),[4],42%
same,Population Mitochondria Different-Phenotype (%),[4],100%
same,Population Mitotic Cells (%),[4],11%
same,Population Normal (%),[4],91%
same,Population Pyknosed Nuclei (%),[4],26%
same,Population Tubulin-Different-Phenotype (%),[4],100%
same,Total Cell Count,[4],103
same,Population Apoptotic (%),[5],47%
same,Population Fragmented Nuclei (%),[5],6%
same,Population Healthy Nuclei (%),[5],83%
same,Population Hoechst High Intensity Objects (%),[5],3%
same,Population Membrane Permeable-Phenotype (%),[5],4%
same,Population Mitochondria Different-Phenotype (%),[5],38%
same,Population Mitotic Cells (%),[5],52%
same,Population Normal (%),[5],96%
same,Population Pyknosed Nuclei (%),[5],10%
same,Population Tubulin-Different-Phenotype (%),[5],30%
same,Total Cell Count,[5],166
same,Population Apoptotic (%),[6],55%
same,Population Fragmented Nuclei (%),[6],23%
same,Population Healthy Nuclei (%),[6],67%
same,Population Hoechst High Intensity Objects (%),[6],13%
same,Population Membrane Permeable-Phenotype (%),[6],10%
same,Population Mitochondria Different-Phenotype (%),[6],27%
same,Population Mitotic Cells (%),[6],44%
same,Population Normal (%),[6],86%
same,Population Pyknosed Nuclei (%),[6],8%
same,Population Tubulin-Different-Phenotype (%),[6],14%
same,Total Cell Count,[6],74
same,Population Apoptotic (%),[7],71%
same,Population Fragmented Nuclei (%),[7],12%
same,Population Healthy Nuclei (%),[7],54%
same,Population Hoechst High Intensity Objects (%),[7],8%
same,Population Membrane Permeable-Phenotype (%),[7],24%
same,Population Mitochondria Different-Phenotype (%),[7],97%
same,Population Mitotic Cells (%),[7],28%
same,Population Normal (%),[7],91%
same,Population Pyknosed Nuclei (%),[7],33%
same,Population Tubulin-Different-Phenotype (%),[7],100%
same,Total Cell Count,[7],172
same,Population Apoptotic (%),[8],76%
same,Population Fragmented Nuclei (%),[8],4%
same,Population Healthy Nuclei (%),[8],56%
same,Population Hoechst High Intensity Objects (%),[8],4%
same,Population Membrane Permeable-Phenotype (%),[8],56%
same,Population Mitochondria Different-Phenotype (%),[8],100%
same,Population Mitotic Cells (%),[8],24%
same,Population Normal (%),[8],95%
same,Population Pyknosed Nuclei (%),[8],38%
same,Total Cell Count,[8],119
same,Population Apoptotic (%),[9],40%
same,Population Fragmented Nuclei (%),[9],4%
same,Population Healthy Nuclei (%),[9],81%
same,Population Hoechst High Intensity Objects (%),[9],2%
same,Population Membrane Permeable-Phenotype (%),[9],6%
same,Population Mitochondria Different-Phenotype (%),[9],11%
same,Population Mitotic Cells (%),[9],59%
same,Population Normal (%),[9],97%
same,Population Pyknosed Nuclei (%),[9],13%
same,Population Tubulin-Different-Phenotype (%),[9],22%
same,Total Cell Count,[9],150
same,Population Apoptotic (%),[10],60%
same,Population Fragmented Nuclei (%),[10],17%
same,Population Healthy Nuclei (%),[10],75%
same,Population Hoechst High Intensity Objects (%),[10],10%
same,Population Membrane Permeable-Phenotype (%),[10],16%
same,Population Mitochondria Different-Phenotype (%),[10],8%
same,Population Mitotic Cells (%),[10],40%
same,Population Normal (%),[10],89%
same,Population Pyknosed Nuclei (%),[10],7%
same,Population Tubulin-Different-Phenotype (%),[10],10%
same,Total Cell Count,[10],68
same,Population Apoptotic (%),[11],64%
same,Population Fragmented Nuclei (%),[11],14%
same,Population Healthy Nuclei (%),[11],43%
same,Population Hoechst High Intensity Objects (%),[11],6%
same,Population Membrane Permeable-Phenotype (%),[11],28%
same,Population Mitochondria Different-Phenotype (%),[11],90%
same,Population Mitotic Cells (%),[11],35%
same,Population Normal (%),[11],93%
same,Population Pyknosed Nuclei (%),[11],41%
same,Population Tubulin-Different-Phenotype (%),[11],95%
same,Total Cell Count,[11],240
same,Population Apoptotic (%),[12],62%
same,Population Fragmented Nuclei (%),[12],13%
same,Population Healthy Nuclei (%),[12],44%
same,Population Hoechst High Intensity Objects (%),[12],5%
same,Population Membrane Permeable-Phenotype (%),[12],52%
same,Population Mitochondria Different-Phenotype (%),[12],94%
same,Population Mitotic Cells (%),[12],37%
same,Population Normal (%),[12],95%
same,Population Pyknosed Nuclei (%),[12],42%
same,Population Tubulin-Different-Phenotype (%),[12],97%
same,Total Cell Count,[12],156
C[C@]1(O)C[C@@H](c2nc(-c3ccc4ccc(-c5ccccc5)nc4c3)c3c(N)nccn32)C1 [LINSITINIB],Population Apoptotic (%),[1],57% and 35%
same,Population Fragmented Nuclei (%),[1],10% and 3%
same,Population Healthy Nuclei (%),[1],79% and 85%
same,Population Hoechst High Intensity Objects (%),[1],2% and 4%
same,Population Mitochondria Different-Phenotype (%),[1],17% and 28%
same,Population Mitotic Cells (%),[1],42% and 64%
same,Population Normal (%),[1],97% and 95%
same,Population Pyknosed Nuclei (%),[1],9% and 11%
same,Population Tubulin-Different-Phenotype (%),[1],50%
same,Total Cell Count,[1],132 and 196
same,Population Apoptotic (%),[2],50% and 33%
same,Population Fragmented Nuclei (%),[2],13% and 5%
same,Population Healthy Nuclei (%),[2],81% and 89%
same,Population Hoechst High Intensity Objects (%),[2],8% and 19%
same,Population Membrane Permeable-Phenotype (%),[2],39% and 16%
same,Population Mitochondria Different-Phenotype (%),[2],16% and 25%
same,Population Mitotic Cells (%),[2],50% and 66%
same,Population Normal (%),[2],91% and 80%
same,Population Pyknosed Nuclei (%),[2],5% and 4%
same,Population Tubulin-Different-Phenotype (%),[2],45% and 28%
same,Total Cell Count,[2],83 and 65
same,Population Apoptotic (%),[5],48% and 53%
same,Population Fragmented Nuclei (%),[5],4%
same,Population Healthy Nuclei (%),[5],76% and 87%
same,Population Membrane Permeable-Phenotype (%),[5],23% and 8%
same,Population Mitochondria Different-Phenotype (%),[5],20% and 22%
same,Population Mitotic Cells (%),[5],51% and 46%
same,Population Normal (%),[5],94% and 98%
same,Population Pyknosed Nuclei (%),[5],11% and 8%
same,Population Tubulin-Different-Phenotype (%),[5],41% and 33%
same,Total Cell Count,[5],180 and 194
same,Population Fragmented Nuclei (%),[6],12% and 8%
same,Population Healthy Nuclei (%),[6],79% and 84%
same,Population Membrane Permeable-Phenotype (%),[6],27% and 13%
same,Population Mitochondria Different-Phenotype (%),[6],19% and 28%
same,Population Mitotic Cells (%),[6],60% and 100%
same,Population Normal (%),[6],95% and 86%
same,Population Pyknosed Nuclei (%),[6],7%
same,Population Tubulin-Different-Phenotype (%),[6],28% and 38%
same,Total Cell Count,[6],114 and 78
